# Published values of several laboratories.
# Lines come from different studies, so protocols differ.
# Cell line: MDA-MB-231
# Effect on: cell growth or viability
Compound,assay,conditions,measurement,result
CNC(=O)c1cc(Oc2ccc(NC(=O)Nc3ccc(Cl)c(C(F)(F)F)c3)cc2)ccn1,MTT,"25 µM, 24 h",viability,24.3%
NCCC(=O)Nc1ccccc1/N=c1\cc(-c2ccc3c(c2)OCCO3)oc2cc(F)ccc12,CCK-8,1 µM,inhibition,52.9%
COc1ccc(-c2nn(-c3ccccc3)cc2C=Nc2c(N)nc(S)nc2O)cc1,,48 h,CC50,> 20 µM
O=C(Nc1ccc(Cl)cc1)Nc1ccc(Oc2nc3ccccc3n3cnnc23)cc1,MTT,"3.125 µM, 24 h",viability,100%
O=C(NN=Cc1ccc(Br)cc1)C1CC(=O)N(c2ccc(F)cc2F)C1 (stereo not drawn),MTT,72 h,EC50,22.6 µM
O=C(Nc1ccccc1)Nc1ccc(Oc2nc3ccccc3n3cnnc23)cc1,MTT,"3.125 µM, 24 h",viability,100%
C[C@H](N)C(=O)Nc1ccccc1/N=c1\cc(-c2ccc3c(c2)OCCO3)oc2c(N)cccc12,CCK-8,1 µM,inhibition,-1.6%
CCN(N=Cc1ccc(Br)cc1)C(=O)C1CC(=O)N(c2ccc(F)cc2F)C1 (stereo not drawn),MTT,72 h,EC50,32.9 µM
CCNc1nc2ccc(-c3c/c(=N\c4ccccc4NC(=O)CCN)c4ccccc4o3)cc2o1,CCK-8,1 µM,inhibition,54.2%
Nc1nc(S)nc(O)c1N=Cc1cn(-c2ccccc2)nc1-c1ccc(Cl)cc1,,48 h,CC50,18.4 µM
Cc1ccc(C=NNC(=O)C2CC(=O)N(c3ccc(F)cc3F)C2)cc1 (stereo not drawn),MTT,72 h,EC50,22.8 µM
NCCC(=O)Nc1ccccc1/N=c1\cc(-c2ccc3nc(N)oc3c2)oc2ccccc12,CCK-8,1 µM,inhibition,68.6%
